Only some compounds are listed: those with a hit (about 4.2% of all), similar ones and a draw of the others.
KCC2 mod – modulates chloride dependent transport by human KCC2; AID 1456; 190,000 tested, 2.2% active; KCC2 cells, thallium flux FluoZin-2 fluorescence; B-score of Tl+ flux slope (higher = more flux/activation; lower = inhibition) at 10 µM;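 active = thallium flux slope and its plate-corrected score both differing from the plate sample mean at a set confidence after two filtering rounds, in either direction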;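 also: slope of fluorescence scaled to starting intensity during 10 to 20 s after thallium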
hERG protect – hERG (human) protection from proarrhythmic block; activation (rescue from dofetilide block), less the hit threshold, % at 10 µM; AID 1511; 310,000 tested, 0.51% active; CHO-hERG, FluxOR thallium flux, dofetilide IC70 present; Q12809;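 active = activation above the mean of controls blocked by dofetilide plus 5 SD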;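 also: thallium influx through hERG after potassium depolarization seen as dye fluorescence rise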
AI-2 QS mod – Vibrio harveyi AI-2 quorum sensing modulation; Vibrio harveyi JMH597 AI-2 luminescence/OD600 ratio, 9 h; stronger effect = lower value; strain lacks LuxN and CqsS sensors; 0 = neutral-control median; activity change, % at 7.5 µM; 300,000 tested, 0.4% active; in the data active = activity change below about -75%, passing the limit was not always enough; inconclusive = no clear call, values can overlap the other calls;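 also: luminescence divided by OD600 gain over 9 h not by final OD600 alone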
Mot1-301 SUMO – SUMOylation pathway inhibition by Mot1-301 growth rescue. AID 2716. S. cerevisiae Mot1-301 growth rescue, ATP luminescence, 38.5C; percent above DMSO median, 100 means doubled. growth rescue, % at 18.8 µM. 320,000 tested, 1% active;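 active = every valid replicate shows activation above 250% relative to neutral control wells; inactive = the rest, any valid replicate at or below 250%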;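 also: OY570 slx delta 5 strain wells were the positive control but not used for scaling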
KCNQ1 inh – human KCNQ1 channel inhibition; CHO-K1 KCNQ1, FluxOR thallium flux fluorescence; stronger effect = higher value; P51787; 310,000 tested, 1.3% active; B-score at 10 µM; AID 2642;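 active = compounds whose thallium flux B-score, printed positive for inhibition, exceeds three library SD while starting fluorescence stays within three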;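 also: channel opened by potassium depolarization with thallium stimulus after 20 min compound exposure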
Target sequence (P51787 whole entry, looked up): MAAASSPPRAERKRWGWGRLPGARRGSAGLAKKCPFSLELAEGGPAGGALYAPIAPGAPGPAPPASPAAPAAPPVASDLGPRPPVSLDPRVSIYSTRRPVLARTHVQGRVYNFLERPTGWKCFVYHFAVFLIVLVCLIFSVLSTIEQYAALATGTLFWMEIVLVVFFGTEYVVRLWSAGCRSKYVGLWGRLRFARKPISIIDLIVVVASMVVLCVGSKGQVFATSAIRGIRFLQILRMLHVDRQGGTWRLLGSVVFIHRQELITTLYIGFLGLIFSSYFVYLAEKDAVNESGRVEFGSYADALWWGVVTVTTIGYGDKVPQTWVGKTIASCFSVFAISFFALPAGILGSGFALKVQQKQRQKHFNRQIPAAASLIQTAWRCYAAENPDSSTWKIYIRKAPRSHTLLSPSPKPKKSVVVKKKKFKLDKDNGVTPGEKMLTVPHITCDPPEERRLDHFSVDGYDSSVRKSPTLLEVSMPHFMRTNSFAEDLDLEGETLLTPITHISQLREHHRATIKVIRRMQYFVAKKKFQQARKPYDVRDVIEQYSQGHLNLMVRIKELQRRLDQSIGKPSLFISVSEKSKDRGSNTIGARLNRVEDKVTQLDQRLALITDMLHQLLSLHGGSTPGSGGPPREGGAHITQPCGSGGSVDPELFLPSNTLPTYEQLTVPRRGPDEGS
KCNQ1 pot – potentiates or activates the human KCNQ1 potassium channel; B-score at 10 µM; 310,000 tested, 0.35% active; P51787; CHO-K1 KCNQ1, thallium flux FluxOR fluorescence; stronger effect = higher value; AID 2648;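 active = fluorescence ratio B-score, a plate-corrected score, at least three library SD, with initial intensity B-score within 5 SD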
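Assay system: CHO-K1 cells stably expressing KCNQ1; Medium: assay buffer with matched DMSO; Also added: K+/Tl+ depolarizing stimulus; Dosing: single dose; Timing: dye 90 min, compound 20 min, room temperature; Measured by: kinetic FluxOR thallium fluorescence, 10-s 1-Hz baseline, 110-s post-stimulus read; Read-out: peak-minus-minimum fluorescence over initial fluorescence, negative-control normalized, B-scored.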
KCC2 sec1 – KCC2 (human) modulation, secondary assay | shares compounds with KCC2 mod | HEK293-KCC2, thallium flux, FluoZin2 fluorescence; stronger effect = higher value | normalised thallium flux (F/F0 slope) at 10 µM | 3,700 tested, 15% active | AID 1713;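 active = thallium flux slope above the same plate's solvent-only control mean plus 3 SD; inconclusive = the two replicate wells disagree; inactive = no significant difference from solvent-only control wells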
KCC2 bumet counter – thallium flux persisting under bumetanide in KCC2 cells, counter-screen secondary assay; shares compounds with KCC2 mod; HEK293-KCC2 + bumetanide/ouabain, thallium flux FluoZin2; stronger effect = higher value; normalized thallium flux at 10 µM; 3,700 tested, 49% active; AID 1714;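 active = thallium entry rate above the same plate's blocked-transporter control wells by more than 3 SD; inconclusive = the two repeat wells disagree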;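 also: raw slope of fluorescence over initial fluorescence between 10 and 20 s after thallium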
KCC2 sec2 – KCC2 (human) modulation, second secondary assay. normalized thallium flux at 10 µM. 3,700 tested, 23% active. shares compounds with KCC2 mod. HEK293-KCC2, thallium flux FluoZin2 fluorescence; actives lie on both sides; F/F0 rise rate, 10–20 s post-thallium;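 active = thallium flux slope more than 3 SD above or below the plate's solvent-only control mean, mostly below; inconclusive = the two repeat wells disagreed; inactive = no significant shift from solvent-only controls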;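 also: raw slope with 0.1% DMSO as baseline and bumetanide as block control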
HEK293 Tl flux – acts in parental HEK cells, KCC2 counter-screen; shares compounds with KCC2 mod; HEK293 parental cells, thallium flux FluoZin2, ouabain; baseline-ratio fluorescence slope, 10–20 s after thallium; thallium flux rate (normalised fluorescence) at 10 µM; 3,700 tested, 46% active; AID 1716;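 active = thallium flux rate significantly above the same plate's solvent-only control wells, beyond their mean plus 3 SD; inconclusive = the two replicate wells gave conflicting results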
KCC2 retest ouab – modulates human KCC2 on retest with ouabain. shares compounds with KCC2 mod. HEK293-KCC2, thallium flux FluoZin2 fluorescence; bidirectional: low = inhibitor, high = activator. raw Tl+ flux slope (below DMSO = inhibition, above = activation) at 10 µM. 3,700 tested, 48% active;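 active = thallium flux slope beyond 3 SD from same-plate DMSO control mean in most replicates, usually higher, sometimes lower; inconclusive = repeat tests gave conflicting results; inactive = no significant difference from controls in most replicates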;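 also: slope of initial-normalized fluorescence between seconds 10 and 20 after thallium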
HEK counter2 – counter-screen for KCC2 modulators: effect in parental HEK293 cells. shares compounds with KCC2 mod. thallium flux FluoZin-2 fluorescence slope. thallium flux slope at 10 µM. 3,700 tested, 33% active;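 active = thallium flux slope above the same plate's solvent-control mean plus 3 SD in both duplicate wells; inconclusive = duplicate wells that disagreed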;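 also: run without ouabain in cells lacking the KCC2 cotransporter; slope of fluorescence scaled to its starting value between 10 and 20 s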
Numbers without * were called inactive.

`CCOC(=O)Cc1csc(NC(=S)NC(=O)c2cc(OC)c(OC)c(OC)c2)n1` gave KCC2 mod 6.9*, hERG protect -17, AI-2 QS mod 1, Mot1-301 SUMO -19, KCNQ1 inh inactive, KCNQ1 pot inactive, KCC2 sec1 0.016, KCC2 bumet counter 0.016*, KCC2 sec2 0.03, HEK293 Tl flux 0.0098*, KCC2 retest ouab 0.019 and HEK counter2 0.011.
`CC1CCN(C(=O)c2ccc(-n3cnnn3)cc2)CC1` gave KCC2 mod -0.37, hERG protect -2, AI-2 QS mod 10, Mot1-301 SUMO 8, KCNQ1 inh inactive and KCNQ1 pot inactive.
For O=C(NC(=S)Nc1ccc(Cl)cc1)c1ccccc1 the results were KCC2 mod 76*, hERG protect 0, AI-2 QS mod 16, Mot1-301 SUMO 427, KCNQ1 inh inactive, KCNQ1 pot inactive, KCC2 sec1 0.016*, KCC2 bumet counter 0.052*, KCC2 sec2 0.037, HEK293 Tl flux inconclusive, KCC2 retest ouab 0.046* and HEK counter2 0.023*.
O=C(CCn1c(=O)oc2ccccc21)N1CCc2ccccc21 was read as hERG protect -7, AI-2 QS mod 31, Mot1-301 SUMO -3, KCNQ1 inh inactive, KCNQ1 pot inactive, KCC2 sec1 0.0077, KCC2 bumet counter 0.0065, KCC2 sec2 0.028, HEK293 Tl flux 0.0068, KCC2 retest ouab inconclusive and HEK counter2 0.0095.
`O=C1Nc2ccc([N+](=O)[O-])cc2OC1CCN1CCN(Cc2ccccc2)CC1` (configuration not stated) gave KCC2 mod -4.2*, hERG protect -13, AI-2 QS mod 34, Mot1-301 SUMO 86, KCNQ1 inh inactive, KCNQ1 pot inactive, KCC2 sec1 0.01, KCC2 bumet counter 0.0063, KCC2 sec2 0.026*, HEK293 Tl flux 0.0083, KCC2 retest ouab 0.013* and HEK counter2 0.011.
`COc1ccc(Nc2nc(N3CCCC3)nc(N3CCCC3)n2)c(OC)c1` gave KCC2 mod -2.4*, hERG protect -12, AI-2 QS mod 14, KCNQ1 inh inactive, KCNQ1 pot inactive, KCC2 sec1 inconclusive, KCC2 bumet counter 0.0066, KCC2 sec2 0.034, HEK293 Tl flux 0.0082, KCC2 retest ouab 0.023 and HEK counter2 0.011.
Screening COc1ccc(-c2[nH]c(-c3ccc(C(=O)O)cc3)nc2-c2ccccc2)cc1 returned KCC2 mod -0.059, hERG protect -10, AI-2 QS mod 10, Mot1-301 SUMO -7, KCNQ1 inh inactive and KCNQ1 pot inactive.
CCOC(=O)C1=C(CN2CCCCC2)NC(=O)NC1c1cc(C)ccc1C (configuration not stated) was read as hERG protect -13, AI-2 QS mod 10, Mot1-301 SUMO -11, KCNQ1 inh inactive, KCNQ1 pot inactive, KCC2 sec1 0.0056, KCC2 bumet counter 0.0043, KCC2 sec2 0.031, HEK293 Tl flux 0.0073, KCC2 retest ouab 0.019 and HEK counter2 0.01.
Screening Cc1ccc(S(=O)(=O)NC(=S)NC2CCCCC2)cc1 returned KCC2 mod 13*, hERG protect 7.5*, AI-2 QS mod 14, Mot1-301 SUMO -19, KCNQ1 inh inactive, KCNQ1 pot inactive, KCC2 sec1 0.016*, KCC2 bumet counter 0.032*, KCC2 sec2 0.037, HEK293 Tl flux inconclusive, KCC2 retest ouab 0.034* and HEK counter2 0.013.
Screening O=C1Nc2ncccc2OC1CCO (configuration not stated) returned hERG protect -9, AI-2 QS mod 7, Mot1-301 SUMO 10, KCNQ1 inh inactive and KCNQ1 pot inactive.
CN(Cc1ccccc1)C(=S)NC(=O)c1ccccc1 was read as KCC2 mod 65*, hERG protect 2, AI-2 QS mod 8, Mot1-301 SUMO -14, KCNQ1 inh inactive, KCNQ1 pot inactive, KCC2 sec1 0.056*, KCC2 bumet counter 0.16*, KCC2 sec2 0.07*, HEK293 Tl flux 0.085*, KCC2 retest ouab 0.13* and HEK counter2 0.036*.
`O=S(=O)(Nc1nc2ccccc2nc1Nc1cccc(S(=O)(=O)N2CCCCC2)c1)c1ccccc1` gave KCC2 mod -3.5*, hERG protect -21, AI-2 QS mod 29, Mot1-301 SUMO -10, KCNQ1 inh inactive, KCNQ1 pot inactive, KCC2 sec1 0.0063, KCC2 bumet counter 0.0068, KCC2 sec2 0.026, HEK293 Tl flux inconclusive, KCC2 retest ouab inconclusive and HEK counter2 0.0097.
O=C(NCC1CCCN(C(=O)c2cscn2)C1)c1ccc(-c2ccccc2)cc1 (configuration not stated) was read as KCC2 mod -5.3*, hERG protect -8, AI-2 QS mod 6, Mot1-301 SUMO 10, KCNQ1 inh inactive, KCNQ1 pot inactive, KCC2 sec1 0.0053, KCC2 bumet counter 0.0045, KCC2 sec2 0.021*, HEK293 Tl flux inconclusive, KCC2 retest ouab 0.012* and HEK counter2 0.011.
For O=C(NCC1CCCO1)C(c1cccs1)N(C(=O)c1ccc(-c2ccccc2)[nH]1)C1CCCC1 (configuration not stated) the results were KCC2 mod -5.7*, hERG protect -13, AI-2 QS mod -5, Mot1-301 SUMO -16, KCNQ1 inh inactive, KCNQ1 pot inactive, KCC2 sec1 0.01, KCC2 bumet counter 0.0064, KCC2 sec2 inconclusive, HEK293 Tl flux 0.0068, KCC2 retest ouab 0.015* and HEK counter2 0.011.
`Cc1cccc(NC(=O)C(C)C(=O)c2ccccc2)c1` (configuration not stated) gave hERG protect -8, AI-2 QS mod 8, Mot1-301 SUMO -15, KCNQ1 inh inactive and KCNQ1 pot inactive.
Screening COc1ccc(C(=O)C2CCCN(C(=O)c3noc4c3CCCC4)C2)c(C)c1 (configuration not stated) returned hERG protect -4, AI-2 QS mod 21, Mot1-301 SUMO 81, KCNQ1 inh inactive, KCNQ1 pot inactive, KCC2 sec1 0.0064, KCC2 bumet counter 0.004, KCC2 sec2 0.028, HEK293 Tl flux inconclusive, KCC2 retest ouab 0.017 and HEK counter2 0.01.

Screens from PubChem BioAssay.
